Reference: ChEMBL document CHEMBL5058577, “EUbOPEN Chemogenomics Library 2 (Multiplex)” (2022)

Test system: Fibroblast
Experiment: Multiplex assay against human fibroblast
Format: toxicity, cell-based
Method in brief: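 Four dyes were applied at seeding to live cells: Hoechst33342, BioTracker Green Microtubule Cytoskeleton Dye, MitoTracker Red and Annexin V Alexa Fluor 680. Imaging after compound addition used a CQ1 microscope at 37°C and 5% CO2. CellPathfinder machine-learning gating then sorted cells into Hoechst high-intensity objects or normal cells, normal cells into healthy, pyknosed or fragmented nuclei, and pyknosed cells into mitotic or apoptotic, with tubulin, mitochondrial-mass and membrane-permeability phenotypes given as per cents of healthy-nucleus cells.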

[1] = 12 h, 1 µM, compound concentration 1 uM, replicate 1
[2] = 12 h, 1 µM, compound concentration 1 uM, replicate 2
[3] = 12 h, 10 µM, compound concentration 10 uM, replicate 1
[4] = 12 h, 10 µM, compound concentration 10 uM, replicate 2
[5] = 24 h, 1 µM, compound concentration 1 uM, replicate 1
[6] = 24 h, 1 µM, compound concentration 1 uM, replicate 2
[7] = 24 h, 10 µM, compound concentration 10 uM, replicate 1
[8] = 24 h, 10 µM, compound concentration 10 uM, replicate 2
[9] = 48 h, 1 µM, compound concentration 1 uM, replicate 1
[10] = 48 h, 1 µM, compound concentration 1 uM, replicate 2
[11] = 48 h, 10 µM, compound concentration 10 uM, replicate 1
[12] = 48 h, 10 µM, compound concentration 10 uM, replicate 2

## CCCN1CCC[C@@H]2Cc3n[nH]cc3C[C@H]21.Cl [QUINPIROLE HYDROCHLORIDE]
[1]
  Population Apoptotic (%): 45%
  Population Fragmented Nuclei (%): 14%
  Population Healthy Nuclei (%): 65%
  Population Hoechst High Intensity Objects (%): 2%
  Population Membrane Permeable-Phenotype (%): 0%
  Population Mitochondria Different-Phenotype (%): 3%
  Population Mitotic Cells (%): 54%
  Population Normal (%): 97%
  Population Pyknosed Nuclei (%): 20%
  Population Tubulin-Different-Phenotype (%): 17%
  Total Cell Count: 156
[2]
  Population Apoptotic (%): 52%
  Population Fragmented Nuclei (%): 22%
  Population Healthy Nuclei (%): 60%
  Population Hoechst High Intensity Objects (%): 6%
  Population Membrane Permeable-Phenotype (%): 7%
  Population Mitochondria Different-Phenotype (%): 6%
  Population Mitotic Cells (%): 47%
  Population Normal (%): 93%
  Population Pyknosed Nuclei (%): 17%
  Population Tubulin-Different-Phenotype (%): 50%
  Total Cell Count: 139
[3]
  Population Apoptotic (%): 58%
  Population Fragmented Nuclei (%): 16%
  Population Healthy Nuclei (%): 68%
  Population Hoechst High Intensity Objects (%): 4%
  Population Membrane Permeable-Phenotype (%): 1%
  Population Mitochondria Different-Phenotype (%): 6%
  Population Mitotic Cells (%): 41%
  Population Normal (%): 95%
  Population Pyknosed Nuclei (%): 15%
  Population Tubulin-Different-Phenotype (%): 33%
  Total Cell Count: 115
[4]
  Population Apoptotic (%): 45%
  Population Fragmented Nuclei (%): 23%
  Population Healthy Nuclei (%): 59%
  Population Hoechst High Intensity Objects (%): 2%
  Population Membrane Permeable-Phenotype (%): 10%
  Population Mitotic Cells (%): 54%
  Population Normal (%): 97%
  Population Pyknosed Nuclei (%): 17%
  Population Tubulin-Different-Phenotype (%): 55%
  Total Cell Count: 184
[5]
  Population Apoptotic (%): 52%
  Population Fragmented Nuclei (%): 21%
  Population Healthy Nuclei (%): 64%
  Population Hoechst High Intensity Objects (%): 1%
  Population Membrane Permeable-Phenotype (%): 0%
  Population Mitochondria Different-Phenotype (%): 2%
  Population Mitotic Cells (%): 47%
  Population Normal (%): 98%
  Population Pyknosed Nuclei (%): 13%
  Population Tubulin-Different-Phenotype (%): 13%
  Total Cell Count: 172
[6]
  Population Apoptotic (%): 34%
  Population Fragmented Nuclei (%): 28%
  Population Healthy Nuclei (%): 53%
  Population Hoechst High Intensity Objects (%): 2%
  Population Membrane Permeable-Phenotype (%): 1%
  Population Mitochondria Different-Phenotype (%): 7%
  Population Mitotic Cells (%): 65%
  Population Pyknosed Nuclei (%): 17%
  Population Tubulin-Different-Phenotype (%): 41%
  Total Cell Count: 150
[7]
  Population Apoptotic (%): 75%
  Population Fragmented Nuclei (%): 22%
  Population Healthy Nuclei (%): 67%
  Population Hoechst High Intensity Objects (%): 2%
  Population Membrane Permeable-Phenotype (%): 0%
  Population Mitochondria Different-Phenotype (%): 7%
  Population Mitotic Cells (%): 25%
  Population Normal (%): 97%
  Population Pyknosed Nuclei (%): 10%
  Population Tubulin-Different-Phenotype (%): 32%
  Total Cell Count: 119
[8]
  Population Apoptotic (%): 55%
  Population Fragmented Nuclei (%): 38%
  Population Healthy Nuclei (%): 51%
  Population Hoechst High Intensity Objects (%): 1%
  Population Membrane Permeable-Phenotype (%): 7%
  Population Mitochondria Different-Phenotype (%): 3%
  Population Mitotic Cells (%): 45%
  Population Normal (%): 98%
  Population Pyknosed Nuclei (%): 9%
  Population Tubulin-Different-Phenotype (%): 39%
  Total Cell Count: 209
[9]
  Population Apoptotic (%): 68%
  Population Fragmented Nuclei (%): 23%
  Population Healthy Nuclei (%): 62%
  Population Hoechst High Intensity Objects (%): 3%
  Population Membrane Permeable-Phenotype (%): 0%
  Population Mitochondria Different-Phenotype (%): 3%
  Population Mitotic Cells (%): 32%
  Population Normal (%): 96%
  Population Pyknosed Nuclei (%): 14%
  Population Tubulin-Different-Phenotype (%): 21%
  Total Cell Count: 175
[10]
  Population Apoptotic (%): 38%
  Population Fragmented Nuclei (%): 37%
  Population Healthy Nuclei (%): 53%
  Population Hoechst High Intensity Objects (%): 1%
  Population Membrane Permeable-Phenotype (%): 8%
  Population Mitochondria Different-Phenotype (%): 4%
  Population Mitotic Cells (%): 61%
  Population Normal (%): 98%
  Population Pyknosed Nuclei (%): 8%
  Population Tubulin-Different-Phenotype (%): 42%
  Total Cell Count: 157
[11]
  Population Apoptotic (%): 53%
  Population Fragmented Nuclei (%): 23%
  Population Healthy Nuclei (%): 65%
  Population Hoechst High Intensity Objects (%): 1%
  Population Membrane Permeable-Phenotype (%): 2%
  Population Mitochondria Different-Phenotype (%): 6%
  Population Mitotic Cells (%): 46%
  Population Normal (%): 98%
  Population Pyknosed Nuclei (%): 11%
  Population Tubulin-Different-Phenotype (%): 31%
  Total Cell Count: 119
[12]
  Population Apoptotic (%): 46%
  Population Fragmented Nuclei (%): 43%
  Population Healthy Nuclei (%): 48%
  Population Hoechst High Intensity Objects (%): 3%
  Population Mitochondria Different-Phenotype (%): 4%
  Population Mitotic Cells (%): 53%
  Population Normal (%): 96%
  Population Pyknosed Nuclei (%): 8%
  Population Tubulin-Different-Phenotype (%): 48%
  Total Cell Count: 192
